# Laboratory results reported in ChEMBL document CHEMBL1137645, “Functional characterization of TcaA: minimal requirement for teicoplanin susceptibility and role in Caenorhabditis elegans virulence” (2007).
# The source made the active and inactive calls. The rule behind the calls is not given here.
# How the values were obtained:
# Format in all cases: functional, organism-based
# Staphylococcus aureus [1] = assay: Induction of VraSR-dependent tcaA gene expression in Staphylococcus aureus KVR expressing N315 delta-vraSr mutant at 10 ug/mL after 30 mins by Northern blot analysis
# How it was run: (§1)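 Total RNA, 10 µg per sample, was separated on a 1.5% agarose–20 mM guanidine thiocyanate gel in 1x TBE, then Northern blotted.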
# Staphylococcus aureus [2] = assay: Induction of VraSR-dependent tcaA gene expression in Staphylococcus aureus N315 at 16 ug/mL after 30 mins by Northern blot analysis; how it was run: as §1
# Staphylococcus aureus [3] = assay: Induction of VraSR-dependent tcaA gene expression in Staphylococcus aureus KVR expressing N315 delta-vraSr mutant at 2 ug/mL after 30 mins by Northern blot analysis; how it was run: as §1
# Staphylococcus aureus [4] = assay: Induction of VraSR-dependent tcaA gene expression in Staphylococcus aureus N315 at 10 ug/mL after 30 mins by Northern blot analysis; how it was run: as §1
SMILES,Activity (Staphylococcus aureus [1]),Activity (Staphylococcus aureus [2]),Activity (Staphylococcus aureus [3]),Activity (Staphylococcus aureus [4])
CN[C@H](CC(C)C)C(=O)N[C@H]1C(=O)N[C@@H](CC(N)=O)C(=O)N[C@H]2C(=O)N[C@H]3C(=O)N[C@H](C(=O)N[C@H](C(=O)O)c4cc(O)cc(O)c4-c4cc3ccc4O)[C@H](O)c3ccc(c(Cl)c3)Oc3cc2cc(c3O[C@@H]2O[C@H](CO)[C@@H](O)[C@H](O)[C@H]2O[C@H]2C[C@](C)(N)[C@H](O)[C@H](C)O2)Oc2ccc(cc2Cl)[C@H]1O,inactive,Active,inactive,Active
Cc1onc(-c2ccccc2)c1C(=O)N[C@@H]1C(=O)N2[C@@H]1SC(C)(C)[C@@H]2C(=O)O,inactive,Active,inactive,Active
